Screening data (PubChem BioAssay)
hERG protect = compounds protecting human hERG from proarrhythmic drug block. activation (rescue from dofetilide block), less the hit threshold, % at 10 µM. Q12809. AID 1511. CHO-hERG, FluxOR thallium flux, dofetilide IC70 present. 310,000 tested, 0.51% active;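 active means activation above the mean of controls blocked by dofetilide plus 5 SD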;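 further: thallium influx through hERG after potassium depolarization seen as dye fluorescence rise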
KCNQ1 block = inhibitors of human KCNQ1 potassium channel | AID 2642 | B-score at 10 µM | 310,000 tested, 1.3% active | CHO-K1 KCNQ1, FluxOR thallium flux fluorescence; active compounds read high | P51787;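 active means compounds whose thallium flux B-score, printed positive for inhibition, exceeds three library SD while starting fluorescence stays within three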;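 further: channel opened by potassium depolarization with thallium stimulus after 20 min compound exposure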
KCNQ1 act = potentiators or activators of human KCNQ1 potassium channel; CHO-K1 KCNQ1, thallium flux FluxOR fluorescence; active compounds read high; B-score at 10 µM; 310,000 tested, 0.35% active; AID 2648;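 active means fluorescence ratio B-score, a plate-corrected score, at least three library SD, with initial intensity B-score within 5 SD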
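Material: CHO-K1 cells stably expressing KCNQ1. Medium: assay buffer for compound exposure, DMSO matched across wells. Reagent: K+/Tl+ depolarizing stimulus. Compound dosing: single-concentration screen. Times: 37 °C overnight plating, 90-min dark dye load, 20-min compound pretreatment. Technique: FluxOR Tl+ flux fluorescence.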
KCNK3 block = human KCNK3 channel inhibition, primary screen; O14649; 340,000 tested, 0.84% active; B-score at 10 µM; CHO-KCNK3 thallium flux, FluxOR fluorescence; active compounds read low; AID 602410;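 active means B-score under library mean minus 4 SD, starting fluorescence ratio at most library mean plus 5 SD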;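 further: more negative B-score means stronger inhibition of thallium flux through KCNK3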
KCC2 mod = modulates chloride dependent transport by human KCC2; Q9H2X9; B-score of Tl+ flux slope (higher = more flux/activation; lower = inhibition) at 10 µM; 190,000 tested, 2.2% active; KCC2 cells, thallium flux FluoZin-2 fluorescence;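 active means thallium flux slope and its plate-corrected score both differing from the plate sample mean at a set confidence after two filtering rounds, in either direction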;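 further: slope of fluorescence scaled to starting intensity during 10 to 20 s after thallium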
KCNK9 inh = blocks the human KCNK9 two-pore domain potassium channel | Q9NPC2 | HEK293 KCNK9, FluxOR thallium flux fluorescence; active compounds read low | B-score at 10 µM | 310,000 tested, 1.2% active | AID 488922;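 active means ratio B-score over 3 SD below the library mean, with starting fluorescence within 5 SD of its mean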;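 further: negative B-score means less thallium flux so channel inhibition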
KCNK9 inh conf = confirmation of human KCNK9 potassium channel inhibitors; HEK293 KCNK9 cells, FluxOR thallium flux fluorescence; inhibition, % at 10 µM; shares compounds with KCNK9 inh; 4,900 tested, 43% active;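 active means thallium signal inhibited by more than 5 SD of the compound-free buffer control wells, on both duplicate plates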;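 further: 0% = assay buffer control wells without compound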
Kir21 sel = mouse Kir2.1 off-target activity of KCNK9 modulators; shares compounds with KCNK9 inh; Kir2.1 cells, FluxOR thallium flux fluorescence; inhibition, % at 10 µM; 4,900 tested, 4% active; AID 492993;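 active means thallium signal drop more than 5 SD beyond the mean of the no-compound control wells, seen in both duplicate plates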;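 further: signal is fluorescence rise after thallium addition divided by baseline fluorescence; plate controls were assay buffer only for no effect and full block by chlorpromazine control for full effect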
KCNK9 uninduced = second counter-screen for KCNK9 modulators: effect in non-induced cells. shares compounds with KCNK9 inh. non-induced KCNK9-HEK293, FluxOR thallium flux. inhibition, % at 10 µM. 4,900 tested, 40% active;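 active means thallium signal drop beyond 5 SD of the untreated control mean, on both duplicate plates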;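 further: plate controls were buffer only IC0 wells for no effect and SID17386958 at its maximal inhibitory level for full effect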
KCNK3 inh conf = human KCNK3 channel inhibition, confirmation assay. shares compounds with KCNK3 block. 2,400 tested, 99% active. ratio percent of control, % at 10 µM. CHO-KCNK3 thallium flux, FluxOR fluorescence; 0% buffer, 100% carvedilol maximal block;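 active means ratio percent of control, averaged over triplicates, above buffer control mean plus 5 SD, cut at about 64% in these data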;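 further: ratio is the fluorescence rise from min to max over baseline after thallium stimulus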
KCNK3 noninduced = counter-screen for KCNK3 inhibitors: effect in non-induced cells. shares compounds with KCNK3 block. non-induced KCNK3 parental cells, FluxOR thallium flux; active compounds read low. thallium flux ratio (lower = more inhibition) at 10 µM. 2,400 tested, 40% active;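 active means thallium flux ratio, averaged over three wells, more than 5 SD below the buffer control mean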;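 further: host cells are CHO cells without KCNK3 induction; ratio is peak minus trough fluorescence over baseline then normalized to buffer controls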
The depositor's hits bear a star; i = inactive; . = not tested or not shown. Hits are enriched below; roughly 4.1% of the tested compounds scored in any of these assays.

SMILES | hERG protect | KCNQ1 block | KCNQ1 act | KCNK3 block | KCC2 mod | KCNK9 inh | KCNK9 inh conf | Kir21 sel | KCNK9 uninduced | KCNK3 inh conf | KCNK3 noninduced
COC1C(C)OC(OC2CC(C)(O)Cc3cc4c(c(O)c32)C(=O)c2c(O)cc3c(c2C4=O)OC2OC3(C)C(O)C(N(C)C)C2O)C(OC)C1(C)OC (centres undefined) | . | . | . | i | . | . | . | . | . | . | .
CCN1CCN(c2cc(N3CCCC3)c(F)cc2[N+](=O)[O-])CC1 | -7 | i | i | i | 0.71 | i | . | . | . | . | .
N#Cc1ccc(NC(=O)CCNC(=O)c2ccco2)cc1Cl | -10 | i | i | -10* | . | i | . | . | . | 95* | 0.15*
CCn1c(O)c(C=Nc2ccc(N3CCOCC3)c(Br)c2)c(=O)n(CC)c1=S | -18 | i | i | i | i | i | . | . | . | . | .
NC(N)=N/N=C/c1cn(-c2ccccc2)nc1-c1cccs1 | -30 | 9* | i | -12* | -1.3 | -9.2* | 54%* | 50%* | i | 101* | i
Cc1c(C(=O)c2cccc3ccccc23)c2cccc3c2n1[C@H](CN1CCOCC1)CO3 | -3 | i | i | -11* | . | i | . | . | . | 80* | 0.16*
CN1C(=O)C(=Cc2c(OCc3cnc(Cl)s3)ccc3ccccc23)C(=O)N(C)C1=O | -25 | i | i | -9* | -0.1 | -15* | 70%* | i | 27%* | 101* | i
CCOc1ccc(N2C(=O)/C(=C/c3ccco3)C(=O)NC2=S)cc1 | -4 | i | i | i | . | i | . | . | . | . | .
Oc1ccccc1/C=N/NP(=S)(c1ccccc1)c1ccccc1 | -14 | 12* | i | -15* | 0.049 | -13* | 42%* | i | 35%* | 109* | 0.15*
COC(=O)C1=C(c2ccc(F)cc2OCc2ccccc2)C[C@@H]2CC[C@H]1N2C(=O)N1CCC(O)CC1 | . | . | . | i | . | . | . | . | . | . | .
CC(CC(C)(C)N1CC1)=NO | . | . | . | i | . | . | . | . | . | . | .
COc1ccccc1OCCCn1cc(C(=O)C2CC2)c2ccccc21 | -14 | i | i | -8.8* | -1 | i | . | . | . | 111* | i
C[C@H]1[C@@H](c2ccccc2)O[C@@H](c2ccccc2Br)N1C | -9 | i | i | i | . | i | . | . | . | . | .
O=P(Nc1cccc(F)c1)(Oc1ccccc1F)Oc1ccccc1F | -34 | i | i | -12* | -0.24 | -11* | 48%* | i | 31%* | 87* | 0.13*
O=c1[nH]c(=S)n(C2CC2)c(O)c1C=NCCN1CCOCC1 | -12 | i | i | i | 1.6 | i | . | . | . | . | .
COc1ccccc1OCCCn1cc(C(C)=O)c2ccccc21 | -20 | i | i | i | -0.84 | i | . | . | . | . | .
COc1ccc(-[n+]2c(-c3ccccc3)cc(-c3ccccc3)cc2-c2ccccc2)cc1 | -30 | 6* | i | . | . | -8.8* | . | . | . | . | .
C=C1[C@H]2CC[C@H]3[C@]4(C)C[C@H](O[C@@H]5OC(CO)[C@@H](OSOOO)[C@H](OS(=O)(=O)O)[C@H]5OC(=O)CC(C)C)C[C@@H](C(=O)O)[C@H]4CC[C@]3(C2)[C@H]1O (some centres undefined) | . | . | . | i | . | . | . | . | . | . | .
C/C=C1/C[N+]2(C)CCC34C(=C(C=O)[C@H]1C[C@@H]32)Nc1ccccc14 (some centres undefined) | . | . | . | i | . | . | . | . | . | . | .
O=C(c1ccc(Cl)cc1)C1CCCN(Cc2ccc3nonc3c2)C1 (centres undefined) | -13 | i | i | -9.2* | . | -8.1* | 58%* | i | i | 95* | i
N#CC(=C(O)c1ccc(S(=O)(=O)N(CCCl)CCCl)cc1)c1nc2ccccc2[nH]1 | . | . | . | i | . | . | . | . | . | . | .
CN(C)c1ccc(P(=S)(N(C)C)N(C)C)cc1 | -13 | i | i | i | 0.53 | i | . | . | . | . | .
